# Assay results as given in ChEMBL document CHEMBL4837245, “Discovery of VU6028418: A Highly Selective and Orally Bioavailable M4 Muscarinic Acetylcholine Receptor Antagonist” (ACS Med Chem Lett, 2021).
# Experiments:
# CYP3A4 [1] = biological target: T1, CYP3A4 (Homo sapiens, UniProt P08684); assay: Induction of CYP3A4 in human hepatocytes; type: ADME, cell-based, Hepatocyte
# [2] = biological target: T2, Sigma non-opioid intracellular receptor 1 (Homo sapiens, UniProt Q99720); assay: Inhibition of human sigma1 receptor by radioligand binding assay
# T2 sequence (Q99720 whole entry): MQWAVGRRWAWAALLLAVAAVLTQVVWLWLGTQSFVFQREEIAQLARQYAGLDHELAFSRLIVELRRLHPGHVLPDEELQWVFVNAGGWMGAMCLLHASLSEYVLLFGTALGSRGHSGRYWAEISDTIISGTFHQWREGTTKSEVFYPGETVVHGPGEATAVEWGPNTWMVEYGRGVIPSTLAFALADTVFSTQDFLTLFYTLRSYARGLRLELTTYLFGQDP
# [3] = Ratio of free drug concentration in CSF to plasma of Sprague-Dawley rat at 1 mg/kg, iv; type: ADME, organism-based
# Cytochrome P450 2D6 = Cytochrome P450 2D6 (Homo sapiens, UniProt P10635); assay: Time dependent inhibition of CYP2D6 (unknown origin); type: ADME
# Chain of Cytochrome P450 2D6 (P10635 whole entry): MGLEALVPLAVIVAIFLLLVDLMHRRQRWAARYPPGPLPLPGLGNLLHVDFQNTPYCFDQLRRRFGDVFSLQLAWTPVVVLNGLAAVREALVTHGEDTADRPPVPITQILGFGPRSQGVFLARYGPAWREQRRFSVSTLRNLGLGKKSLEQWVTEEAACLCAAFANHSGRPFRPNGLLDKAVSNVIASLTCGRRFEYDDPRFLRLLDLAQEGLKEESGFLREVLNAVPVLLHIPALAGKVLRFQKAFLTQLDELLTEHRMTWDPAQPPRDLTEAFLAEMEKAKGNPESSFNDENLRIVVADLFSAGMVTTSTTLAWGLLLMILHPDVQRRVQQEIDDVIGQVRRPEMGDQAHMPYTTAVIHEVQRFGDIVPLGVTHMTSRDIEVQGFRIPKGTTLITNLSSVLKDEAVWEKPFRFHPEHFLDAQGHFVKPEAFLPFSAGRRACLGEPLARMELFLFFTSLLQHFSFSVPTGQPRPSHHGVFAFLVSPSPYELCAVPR
# [4] = biological target: T3, Voltage-gated inwardly rectifying potassium channel KCNH2 (Homo sapiens, UniProt Q12809); assay: Inhibition of human ERG by patch clamp assay
# T3 sequence (Q12809 whole entry): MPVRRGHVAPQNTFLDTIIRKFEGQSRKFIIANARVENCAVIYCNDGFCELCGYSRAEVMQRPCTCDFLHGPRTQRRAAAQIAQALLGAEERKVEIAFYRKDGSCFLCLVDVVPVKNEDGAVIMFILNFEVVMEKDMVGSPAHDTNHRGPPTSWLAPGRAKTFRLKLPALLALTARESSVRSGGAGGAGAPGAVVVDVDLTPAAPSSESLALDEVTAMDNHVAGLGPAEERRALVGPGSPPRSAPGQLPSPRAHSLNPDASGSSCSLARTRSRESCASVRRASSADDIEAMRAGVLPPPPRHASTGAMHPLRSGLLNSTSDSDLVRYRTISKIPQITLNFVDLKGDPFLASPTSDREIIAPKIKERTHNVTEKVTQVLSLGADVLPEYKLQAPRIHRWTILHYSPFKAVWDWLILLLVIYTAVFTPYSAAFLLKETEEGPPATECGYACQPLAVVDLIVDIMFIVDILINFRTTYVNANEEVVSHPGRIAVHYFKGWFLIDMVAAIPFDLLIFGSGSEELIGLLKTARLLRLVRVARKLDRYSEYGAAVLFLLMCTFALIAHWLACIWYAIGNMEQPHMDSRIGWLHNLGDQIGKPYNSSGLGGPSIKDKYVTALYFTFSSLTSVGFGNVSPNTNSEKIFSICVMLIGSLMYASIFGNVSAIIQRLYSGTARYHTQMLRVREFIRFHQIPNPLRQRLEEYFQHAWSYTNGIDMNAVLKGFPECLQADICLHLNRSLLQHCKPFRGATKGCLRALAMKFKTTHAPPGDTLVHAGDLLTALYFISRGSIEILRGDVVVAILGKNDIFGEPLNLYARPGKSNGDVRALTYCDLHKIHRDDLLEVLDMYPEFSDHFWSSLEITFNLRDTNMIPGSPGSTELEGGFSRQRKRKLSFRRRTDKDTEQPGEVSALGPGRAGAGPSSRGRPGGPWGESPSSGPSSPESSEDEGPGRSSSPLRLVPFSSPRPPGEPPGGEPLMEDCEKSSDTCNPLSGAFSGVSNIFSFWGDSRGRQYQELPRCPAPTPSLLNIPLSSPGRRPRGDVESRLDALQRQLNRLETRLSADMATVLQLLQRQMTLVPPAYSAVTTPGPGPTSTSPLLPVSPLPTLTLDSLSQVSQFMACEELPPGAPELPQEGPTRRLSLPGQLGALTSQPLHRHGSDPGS
# [5] = biological target: T3, Voltage-gated inwardly rectifying potassium channel KCNH2; assay: Inhibition of human ERG tail current by electrophysiological assay relative to control
# Method in brief: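 HEK cells, whole-cell electrophysiology. hERG tail current recorded at −40 mV after a depolarizing step to +30 mV; n = 3.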
# CYP1A2 [6] = biological target: T4, CYP1A2 (Homo sapiens, UniProt P05177); assay: Inhibition of CYP1A2 in human liver microsomes using phenacetin as substrate preincubated for 15 mins followed by NADPH addition and measured after 8 mins by LC-MS/MS analysis; type: ADME; conditions: human, liver microsomes, probe phenacetin; time 23 min; read-out: INH
# T4 sequence (P05177 whole entry): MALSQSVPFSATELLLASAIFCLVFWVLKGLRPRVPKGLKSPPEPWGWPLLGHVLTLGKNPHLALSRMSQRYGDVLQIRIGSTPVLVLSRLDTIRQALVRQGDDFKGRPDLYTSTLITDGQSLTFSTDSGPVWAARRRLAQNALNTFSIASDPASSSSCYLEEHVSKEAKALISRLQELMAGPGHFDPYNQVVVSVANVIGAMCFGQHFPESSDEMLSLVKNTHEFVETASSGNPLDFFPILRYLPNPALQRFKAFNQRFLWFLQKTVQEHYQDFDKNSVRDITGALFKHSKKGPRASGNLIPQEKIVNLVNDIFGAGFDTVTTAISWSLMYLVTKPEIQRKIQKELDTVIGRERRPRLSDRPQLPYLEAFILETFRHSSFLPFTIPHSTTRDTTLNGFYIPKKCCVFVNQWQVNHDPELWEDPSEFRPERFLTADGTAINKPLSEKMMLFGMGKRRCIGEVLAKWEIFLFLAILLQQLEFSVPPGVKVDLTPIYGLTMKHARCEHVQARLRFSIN
# Method in brief: (§1)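 Cocktail CYP450 inhibition assay run in human liver microsomes.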
# [7] = Volume of distribution at steady state in CD-1 mouse at 1.0 mg/kg, iv measured upto 24 hrs by LC-MS/MS analysis; type: ADME, organism-based; conditions: in vivo, read-out: Vdss
# Method in brief: (§2)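 Pharmacokinetics in Sprague-Dawley rat, CD-1 mouse and beagle dog. Intravenous dose was 1 mg/kg in each species. Oral doses were given as a suspension: 10 mg/kg in rat, 3 mg/kg in mouse and dog. Each parameter is the mean of two to three animals.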
# [8] = Ratio of free drug concentration in brain to plasma of rat at 1 mg/kg, po after 1 hr; type: ADME, organism-based
# Method in brief: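 At the end of the catalepsy study, 1 h after a 1 mg/kg oral dose in rats, total brain/plasma (Kp) and unbound brain/plasma (Kp,uu) ratios were determined.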
# [9] = Clearance in Sprague-Dawley rat plasma at 1.0 mg/kg, iv measured upto 24 hrs by LC-MS/MS analysis; type: ADME, organism-based
# Method in brief: (§3)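 Single iv and oral (suspension) dosing; iv/po doses 1/10 mg/kg in SD rat, 1/3 mg/kg in CD-1 mouse and beagle dog. Plasma PK parameters are means from two to three animals per species.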
# [10] = Kinetic solubility of compound at pH 6.8; type: physicochemical; conditions: buffer, read-out: Kinetic_solubility
# Method in brief: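 Kinetic solubility measured at pH 6.8.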
# [11] = Clearance in Beagle dog plasma at 1.0 mg/kg, iv measured upto 24 hrs by LC-MS/MS analysis; type: ADME, organism-based, Canis lupus familiaris; method in brief: as §3
# [12] = Antagonist activity at human muscarinic acetylcholine M4 receptor expressed in CHO cells assessed as inhibition of acetylcholine-induced calcium mobilization relative to control; type: cell-based; set-up: concentration or dose not given beside the values; conditions: concentration not given here
# Method in brief: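 CHO cells stably transfected with human M4 were pretreated with the compound, then stimulated with an EC80 concentration of acetylcholine. The response was read as calcium mobilization, and IC50 was derived from the concentration-response. Each experiment was run in triplicate.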
# [13] = Oral bioavailability in Sprague-Dawley rat at 10 mg/kg measured upto 24 hrs by LC-MS/MS analysis; type: ADME, organism-based; conditions: in vivo; method in brief: as §3
# [14] = biological target: Muscarinic acetylcholine receptor M1 (Homo sapiens, UniProt P11229); assay: Antagonist activity at human muscarinic M1 receptor expressed in CHO cells co-expressing Gqi5 assessed as inhibition of acetylcholine-induced calcium mobilization; type: functional
# Chain of Muscarinic acetylcholine receptor M1 (P11229 whole entry): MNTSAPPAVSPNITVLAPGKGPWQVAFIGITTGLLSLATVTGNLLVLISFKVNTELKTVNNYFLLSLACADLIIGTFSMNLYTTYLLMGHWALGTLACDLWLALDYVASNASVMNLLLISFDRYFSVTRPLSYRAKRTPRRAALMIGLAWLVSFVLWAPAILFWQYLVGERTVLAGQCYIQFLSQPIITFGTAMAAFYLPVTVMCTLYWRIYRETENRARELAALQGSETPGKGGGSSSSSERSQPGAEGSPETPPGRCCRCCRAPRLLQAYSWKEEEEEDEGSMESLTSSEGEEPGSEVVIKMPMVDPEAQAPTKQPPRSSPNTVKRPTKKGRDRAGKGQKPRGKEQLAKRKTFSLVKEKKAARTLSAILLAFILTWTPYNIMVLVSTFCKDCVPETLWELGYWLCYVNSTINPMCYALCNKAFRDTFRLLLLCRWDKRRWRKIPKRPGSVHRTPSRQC
# Method in brief: (§4)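 CHO cells stably transfected with the given human mAChR subtype. Compound added before an EC80 concentration of acetylcholine; antagonism read as calcium mobilization. One independent determination in triplicate.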
# CYP1A2 [15] = biological target: T4, CYP1A2; assay: Induction of CYP1A2 in human hepatocytes relative to control; type: ADME, cell-based, Hepatocyte
# [16] = biological target: Muscarinic acetylcholine receptor M3 (Homo sapiens, UniProt P20309); assay: Antagonist activity at human muscarinic M3 receptor expressed in CHO cells co-expressing Gqi5 assessed as inhibition of acetylcholine-induced calcium mobilization; type: functional; method in brief: as §4
# hERG = hERG (Homo sapiens, UniProt Q12809); assay: Inhibition of human ERG at 10 uM relative to control
# Chain of hERG (Q12809 whole entry): as the sequence (Q12809 whole entry) above
# CYP3A4 [17] = biological target: T1, CYP3A4; assay: Inhibition of CYP3A4 in human liver microsomes using midazolam as substrate preincubated for 15 mins followed by NADPH addition and measured after 8 mins by LC-MS/MS analysis; type: ADME; conditions: human, liver microsomes, probe midazolam; time 23 min; read-out: INH; method in brief: as §1
# [18] = Tmax in Sprague-Dawley rat at 10 mg/kg, po measured upto 24 hrs by LC-MS/MS analysis; type: ADME, organism-based; conditions: in vivo; method in brief: as §2
# CYP2B6 = CYP2B6 (Homo sapiens, UniProt P20813); assay: Induction of CYP2B6 in human hepatocytes relative to control; type: ADME, cell-based, Hepatocyte
# Chain of CYP2B6 (P20813 whole entry): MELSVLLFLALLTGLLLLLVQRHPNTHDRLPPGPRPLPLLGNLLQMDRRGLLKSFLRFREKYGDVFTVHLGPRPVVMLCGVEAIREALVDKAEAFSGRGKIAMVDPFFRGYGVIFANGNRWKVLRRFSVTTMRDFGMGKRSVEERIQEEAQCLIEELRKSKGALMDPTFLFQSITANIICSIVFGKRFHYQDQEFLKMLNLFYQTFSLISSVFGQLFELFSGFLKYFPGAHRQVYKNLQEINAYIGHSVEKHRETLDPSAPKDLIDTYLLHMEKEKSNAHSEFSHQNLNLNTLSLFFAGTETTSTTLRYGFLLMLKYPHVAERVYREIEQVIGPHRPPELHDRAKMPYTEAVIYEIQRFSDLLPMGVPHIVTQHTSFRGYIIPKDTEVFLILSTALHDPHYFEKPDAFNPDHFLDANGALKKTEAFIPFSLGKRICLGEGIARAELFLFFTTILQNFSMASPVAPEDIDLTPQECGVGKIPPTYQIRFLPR
# Rattus norvegicus [19] = assay: Reversal of haloperidol-induced catalepsy in rat at 3 mg/kg, po relative to control; type: functional
# Method in brief: (§5)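 Rat haloperidol-induced catalepsy model with oral test dosing at 0.3, 1 and 3 mg/kg alongside vehicle-treated controls. Read-out is latency to withdraw, also expressed as % reversal of catalepsy. Groups compared by ANOVA.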
# Rattus norvegicus [20] = assay: Effect on haloperidol-induced catalepsy in rat assessed as reduction in mean latency to withdraw at 0.3 mg/kg, po (reference value: 43.4 +/- 4.3 sec); type: functional; method in brief: as §5
# [21] = Tmax in CD-1 mouse at 3 mg/kg, po measured upto 24 hrs by LC-MS/MS analysis; type: ADME, organism-based; conditions: in vivo; method in brief: as §2
# Rattus norvegicus [22] = assay: Reversal of haloperidol-induced catalepsy in po dosed rat; type: functional, organism-based; method in brief: as §5
# [23] = biological target: T2, Sigma non-opioid intracellular receptor 1; assay: Inhibition of human sigma1 receptor at 10 uM relative to control
# [24] = Volume of distribution at steady state in Sprague-Dawley rat at 1.0 mg/kg, iv measured upto 24 hrs by LC-MS/MS analysis; type: ADME, organism-based; conditions: in vivo, read-out: Vdss; method in brief: as §2
# T1 sequence (P08684 whole entry): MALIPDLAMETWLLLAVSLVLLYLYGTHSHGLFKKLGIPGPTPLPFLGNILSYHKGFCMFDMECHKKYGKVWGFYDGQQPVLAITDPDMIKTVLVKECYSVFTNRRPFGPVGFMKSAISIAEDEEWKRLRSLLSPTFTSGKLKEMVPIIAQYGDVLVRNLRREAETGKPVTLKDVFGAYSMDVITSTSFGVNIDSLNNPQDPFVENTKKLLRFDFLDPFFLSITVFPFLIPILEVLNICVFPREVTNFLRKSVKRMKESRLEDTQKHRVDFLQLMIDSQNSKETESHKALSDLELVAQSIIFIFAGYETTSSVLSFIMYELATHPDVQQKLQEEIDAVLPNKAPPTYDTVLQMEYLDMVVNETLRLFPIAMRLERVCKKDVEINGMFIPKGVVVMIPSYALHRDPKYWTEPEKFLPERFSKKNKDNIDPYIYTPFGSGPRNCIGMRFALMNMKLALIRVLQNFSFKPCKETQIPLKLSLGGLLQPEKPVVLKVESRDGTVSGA
smiles,measurement,setting,value
Fc1cc(F)c(F)c(-c2ccc(N[C@H]3C[C@@H]4CN(CC5CCOCC5)C[C@@H]4C3)nn2)c1,EC50,CYP3A4 [1],1900 nM
same,Ki,[2],16.9 nM
same,Kp uu,[3],0.24
same,IC50,Cytochrome P450 2D6,> 100000 nM
same,IC50,[4],431 nM
same,inhibition (INH),[5],94%
same,IC50 at 8 min,CYP1A2 [6],> 30000 nM
same,Vd,[7],10.6 L/kg
same,Kp uu at 1 h,[8],0.32
same,clearance,[9],6.1 mL/min/kg
same,solubility kinetic,[10],85.1 µM
same,clearance,[11],43 mL/min/kg
same,inhibition,[12],3%
same,inhibition,[12]; tested as the 2H-labelled form,3%
same,bioavailability,[13],≥ 100%
same,IC50,[14],> 10000 nM
same,Emax,CYP1A2 [15],2.1%
same,IC50,[16],> 10000 nM
same,inhibition at 10 µM,hERG,61%
same,IC50 at 8 min,CYP3A4 [17],> 30000 nM
same,Tmax,[18],1.5 h
same,Emax,CYP2B6,2.1%
same,Activity,Rattus norvegicus [19],65.2%
same,Activity,Rattus norvegicus [20],32 s
same,Tmax,[21],6.67 h
same,Activity,Rattus norvegicus [22],Dose-Dependent Effect
same,inhibition,[23],101%
same,Vd,[24],6.7 L/kg
